Data from article PMC7392372 (Bioorganic & medicinal chemistry letters, 2018).

Assays:
BRD4 (BD1,2) = BRD4 (BD1,2) (Homo sapiens, UniProt O60885); experiment: BROMOScan competitive binding affinity, BRD4; conditions: for fold improvement in Kd values: relative to smaller 2-substitutions (13, 14); for fold decrease of potency in binding affinity (Kd): relative to 17
[1] = Pharmacokinetics in CD-1 mice; assay type: in vivo; conditions: po 10 mg/kg, n=3
Outline: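 CD-1 mice received a single 10 mg/kg oral dose, n = 3. AUC0−∞ (h·ng/mL) was reported together with t1/2, Cmax, Vss, CLp and F%. For oral bioavailability, an intravenous arm dosed at 2 mg/kg was also run.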

Structure (SMILES) | fold improvement in Kd values (BRD4 (BD1,2)) | fold decrease of potency in binding affinity (Kd) (BRD4 (BD1,2)) | other results
Cc1noc(C)c1-c1ccc2nc(N(C)CCN(C)C)nc(NCc3cccc(Cl)c3)c2c1 [compound 15] | ~ 20 fold | – | –
Cc1noc(C)c1-c1ccc2nc(N3CCN(C)CC3)nc(NCc3cccc(Cl)c3)c2c1 [compound 16] | ~ 20 fold | – | –
Cc1noc(C)c1-c1ccc2c(NCc3cccc(Cl)c3)nc(N3CCN(CCN(C)C)CC3)nc2c1 [compound 40] | – | ~ 12 fold | –
CN(C)CCN1CCN(c2nc(NCc3cccc(Cl)c3)c3cc(-c4ccc(=O)n(C)c4)ccc3n2)CC1 [compound 48] | – | – | AUC0−∞ [1]: no exposure
Cc1noc(C)c1-c1ccc2nc(N3CCN(CCN(C)C)CC3)nc(NCc3ccc(Cl)cc3)c2c1 [compound 51] | – | ~ 9 fold | –
Cc1noc(C)c1-c1ccc2nc(N3CCN(CCN(C)C)CC3)nc(N(C)Cc3cccc(Cl)c3)c2c1 [compound 57] | – | 2–3 fold | –
